Measured values published in ChEMBL document CHEMBL1132344, “Novel calcium antagonists with both calcium overload inhibition and antioxidant activity. 2. Structure-activity relationships of thiazolidinone derivatives” (J Med Chem, 1999).
pIC50: −log10 of the molar value.

Key:
Rattus norvegicus [1] = species: Rattus norvegicus; experiment: Compound was tested in vitro for [Ca2+] antagonistic activity in K+-depolarized isolated rat aorta; type: functional
Method in brief: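 Thoracic aorta rings (2–3 mm) from male Sprague–Dawley rats (350–550 g), isometric tension in Krebs–Henseleit pH 7.4, 37 °C, 95% O2/5% CO2, 2 g resting tension. After a priming 30 mM K+ contraction and washout, second 30 mM K+ contraction; compound added cumulatively in half-log steps. IC50 = concentration relaxing contraction to 50%; mean ± SE, 2–8 experiments.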

Canis familiaris = experiment: Effect on coronary blood flow (CBF) by intravenous administration of compound in anesthetized dogs.; type: functional, Canis lupus familiaris; set-up: concentration or dose not given beside the values
Method in brief: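 Male beagles (9–14 kg) under pentobarbital (35 mg/kg iv, then 3–5 mg/kg/h infusion), artificially ventilated, left thoracotomy. Compound given iv via cephalic vein at […]. Coronary blood flow change expressed as maximal percent change from pre-dose value; mean ± SE from 5–6 dogs or a single experiment.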

Rattus norvegicus [2] = species: Rattus norvegicus; experiment: Compound was tested for [Ca2+] overload inhibitory activity in the veratridine-induced [Ca2+] overload model of rat cardiac myocytes.; type: functional, organism-based
Method in brief: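 Ventricular myocytes isolated from male Sprague–Dawley rats (300–500 g) by enzyme perfusion; rod-shaped cells exposed to compound 30 min, then 50 μg/mL veratridine added. Survival judged by cell shape 5 min later. Value is molar concentration inhibiting cell death by >80%; 2–8 experiments, >50 rod-shaped myocytes each.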

Oryctolagus cuniculus [3] = species: Oryctolagus cuniculus; experiment: in vitro inhibitory activity on soybean lipoxygenase-induced lipid peroxidations of rabbit low-density lipoprotein (LDL) at 5 uM dosage.; type: functional, organism-based
Method in brief: (§1)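 Rabbit LDL (Havel method) with compound, oxidised by soybean lipoxygenase type-1S (40 μg/mL final) for 24 h at 37 °C in CO2 incubator. LDL fraction separated by gel-permeation chromatography; fluorescence read at ex 360/em 430 nm. Expressed as percent of control.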

Oryctolagus cuniculus [4] = species: Oryctolagus cuniculus; experiment: in vitro inhibitory activity on soybean lipoxygenase-induced lipid peroxidations of rabbit low-density lipoprotein (LDL) at 0.5 uM dosage; type: functional; method in brief: as §1
Oryctolagus cuniculus [5] = species: Oryctolagus cuniculus; experiment: In vitro inhibitory activity on soybean lipoxygenase-induced lipid peroxidations of rabbit low-density lipoprotein (LDL) at 0.5 uM dosage; type: functional; method in brief: as §1
Oryctolagus cuniculus [6] = species: Oryctolagus cuniculus; experiment: In vitro inhibitory activity on soybean lipoxygenase-induced lipid peroxidations of rabbit low-density lipoprotein (LDL) at 5 uM dosage.; type: functional, organism-based; method in brief: as §1

Structure (SMILES) | pIC50 (Rattus norvegicus [1]; Rattus norvegicus, Aorta) | pIC50 (Rattus norvegicus [2]; Rattus norvegicus) | also measured
CN(CCOc1ccc2c(c1)OCO2)CCN1C(=O)CSC1c1cc(C(C)(C)C)c(O)c(C(C)(C)C)c1 (stereo not drawn) | 6.44 | – | –
CN(CCCN1C(=O)CSC1c1cc(C(C)(C)C)c(O)c(C(C)(C)C)c1)CCOc1ccc2c(c1)OCO2 (single isomer, unassigned; (-)) [listing 1 of 2 here] | – | – | CBF increasing activity (Canis familiaris): 117%; pIC50 (Rattus norvegicus [2]): 6.49; pIC50 (Rattus norvegicus [1]): 7.48
Cc1cc(C(C)(C)C)c(O)c(C(C)(C)C)c1 [BUTYLATED HYDROXYTOLUENE] | 4.71 | 6.05 | –
CN(CCCN1C(=O)CSC1c1cc(C(C)(C)C)c(O)c(C(C)(C)C)c1)CCOc1ccc2c(c1)OCO2 (single isomer, unassigned; (-)) [listing 2 of 2 here] | – | – | LDL oxidation (Oryctolagus cuniculus [3]): 3.9%; LDL oxidation (Oryctolagus cuniculus [4]): 16.4%
CN(CCCN1C(=O)CSC1c1ccc(O)cc1)CCOc1ccc2c(c1)OCO2 (stereo not drawn) | 5.59 | – | –
CN(CCCN1C(=S)CSC1c1cc(C(C)(C)C)c(O)c(C(C)(C)C)c1)CCOc1ccc2c(c1)OCO2 (stereo not drawn) | 6.80 | – | LDL oxidation (Oryctolagus cuniculus [3]): 11.3%; LDL oxidation (Oryctolagus cuniculus [4]): 22.8%
CN(CCCN1C(=O)CSC1c1cc(C(C)(C)C)c(O)c(C(C)(C)C)c1)CCOc1ccc2c(c1)OCO2 (stereo in doubt; 1) [listing 1 of 2 here] | – | – | LDL oxidation (Oryctolagus cuniculus [5]): 12.9%; LDL oxidation (Oryctolagus cuniculus [6]): 3%
CCc1cc(C2SCC(=O)N2CCCN(C)CCOc2ccc3c(c2)OCO3)cc(CC)c1O (stereo not drawn) | 6.49 | – | –
COc1cc(C2SCC(=O)N2CCCN(C)CCOc2ccc3c(c2)OCO3)cc(OC)c1O (stereo not drawn) | 5.39 | – | –
CN(CCCOc1ccc2c(c1)OCO2)CCCN1C(=O)CSC1c1cc(C(C)(C)C)c(O)c(C(C)(C)C)c1 (stereo not drawn) | 7.11 | 6.49 | CBF increasing activity (Canis familiaris): 23%; LDL oxidation (Oryctolagus cuniculus [3]): 3.9%; LDL oxidation (Oryctolagus cuniculus [4]): 16.4%
CC(C)N(CCCN1C(=O)CSC1c1cc(C(C)(C)C)c(O)c(C(C)(C)C)c1)CCOc1ccc2c(c1)OCO2 (stereo not drawn) | 6.35 | 6.00 | –
CN(CCCN1C(=O)CSC1c1cc(C(C)(C)C)c(O)c(C(C)(C)C)c1)CCOc1ccc2c(c1)OCO2 (single isomer, unassigned; (+)) [listing 1 of 2 here] | – | – | LDL oxidation (Oryctolagus cuniculus [3]): 5.9%; LDL oxidation (Oryctolagus cuniculus [4]): 13.5%
Cc1cc(C2SCC(=O)N2CCCN(C)CCOc2ccc3c(c2)OCO3)cc(C(C)(C)C)c1O (stereo not drawn) | 6.55 | – | –
CN(CCCCN1C(=O)CSC1c1cc(C(C)(C)C)c(O)c(C(C)(C)C)c1)CCOc1ccc2c(c1)OCO2 (stereo not drawn) | 6.68 | 6.00 | –
CC(C)(C)c1cc(C2SCC(=O)N2CCCN(CCO)CCOc2ccc3c(c2)OCO3)cc(C(C)(C)C)c1O (stereo not drawn) | 6.49 | – | –
CC(C)(C)c1cc(C2SCC(=O)N2CCCNCCOc2ccc3c(c2)OCO3)cc(C(C)(C)C)c1O (stereo not drawn) | 6.80 | 6.00 | –
Cc1cc(C2SCC(=O)N2CCCN(C)CCOc2ccc3c(c2)OCO3)cc(C)c1O (stereo not drawn) | 5.64 | – | –
CN(CCCN1C(=O)CSC1c1cc(Cl)c(O)c(Cl)c1)CCOc1ccc2c(c1)OCO2 (stereo not drawn) | < 5.00 | – | –
COc1ccc([C@@H]2Sc3ccccc3N(CCN(C)C)C(=O)[C@@H]2OC(C)=O)cc1 [DILTIAZEM] | 7.00 | < 5.00 | CBF increasing activity (Canis familiaris): 86%; LDL oxidation (Oryctolagus cuniculus [3]): 111%; LDL oxidation (Oryctolagus cuniculus [4]): 109%
CN(CCCN1C(=O)C[S+]([O-])C1c1cc(C(C)(C)C)c(O)c(C(C)(C)C)c1)CCOc1ccc2c(c1)OCO2 (stereo not drawn) | 6.10 | – | –
CN(CCCCOc1ccc2c(c1)OCO2)CCCN1C(=O)CSC1c1cc(C(C)(C)C)c(O)c(C(C)(C)C)c1 (stereo not drawn) | 6.70 | 6.49 | –
CN(CCCN1C(=O)CSC1c1ccc(O)c(C(C)(C)C)c1)CCOc1ccc2c(c1)OCO2 (stereo not drawn) | 6.25 | – | –
Cc1cc(C2SCC(=O)N2CCCN(C)CCOc2ccc3c(c2)OCO3)c(C)c(C)c1O (stereo not drawn) | 6.20 | – | –
CCN(CCCN1C(=O)CSC1c1cc(C(C)(C)C)c(O)c(C(C)(C)C)c1)CCOc1ccc2c(c1)OCO2 (stereo not drawn) | 7.20 | 6.49 | CBF increasing activity (Canis familiaris): 52%; LDL oxidation (Oryctolagus cuniculus [3]): 6.4%; LDL oxidation (Oryctolagus cuniculus [4]): 16.8%
COc1c(C(C)(C)C)cc(C2SCC(=O)N2CCCN(C)CCOc2ccc3c(c2)OCO3)cc1C(C)(C)C (stereo not drawn) | 7.44 | 6.00 | LDL oxidation (Oryctolagus cuniculus [3]): 39.7%; LDL oxidation (Oryctolagus cuniculus [4]): 91.6%
CN(CCCCCN1C(=O)CSC1c1cc(C(C)(C)C)c(O)c(C(C)(C)C)c1)CCOc1ccc2c(c1)OCO2 (stereo not drawn) | 6.55 | – | LDL oxidation (Oryctolagus cuniculus [3]): 5.9%
CN(CCCN1C(=O)CSC1c1cc(C(C)(C)C)c(O)c(C(C)(C)C)c1)CCOc1ccc2c(c1)OCO2 (stereo in doubt; 1) [listing 2 of 2 here] | – | – | CBF increasing activity (Canis familiaris): 96%; pIC50 (Rattus norvegicus [1]): 7.21
CN(CCCN1C(=O)CSC1c1cc(C(C)(C)C)c(O)c(C(C)(C)C)c1)CCOc1ccc2c(c1)OCO2 (single isomer, unassigned; (+)) [listing 2 of 2 here] | – | – | CBF increasing activity (Canis familiaris): 16%; pIC50 (Rattus norvegicus [2]): 6.49; pIC50 (Rattus norvegicus [1]): 6.47
CC(C)c1cc(C2SCC(=O)N2CCCN(C)CCOc2ccc3c(c2)OCO3)cc(C(C)C)c1O (stereo not drawn) | 6.85 | 6.49 | –
Cc1c(C)c2c(c(C)c1O)CC[C@@](C)(CCC[C@H](C)CCC[C@H](C)CCCC(C)C)O2 [ALPHA-TOCOPHEROL] | 4.22 | 4.88 | –
